From paper PMC5077689 (FEBS letters, 2016)

Assays:
[1] = Compound aggregation by dynamic light scattering; type: physicochemical; details: DYNAPRO, Fig S2
sGC catalytic domain = target: T1, sGC catalytic domain (Homo sapiens, UniProt Q02108+Q02153); experiment: Purified sGC catalytic domain activity assay; type: biochemical; details: 1μM catalytic domain, 3 GTP concentrations, inhibitor 0–600μM
T1 sequence (Q02108 481-608 limits assumed): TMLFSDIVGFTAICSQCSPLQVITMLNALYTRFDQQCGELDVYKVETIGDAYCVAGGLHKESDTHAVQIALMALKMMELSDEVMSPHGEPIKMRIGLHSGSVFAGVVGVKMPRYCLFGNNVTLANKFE
T1 sequence (Q02153 421-554 limits assumed): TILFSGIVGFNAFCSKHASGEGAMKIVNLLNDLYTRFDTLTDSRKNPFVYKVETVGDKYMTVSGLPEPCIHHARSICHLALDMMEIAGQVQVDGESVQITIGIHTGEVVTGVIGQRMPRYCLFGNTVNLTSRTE
Procedure, shortened: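 Heterodimeric α1/β1 catalytic domain was co-purified from mixed cell pellets by His-tag Ni-NTA (30–300mM imidazole elution steps). The tag was removed with TEV, and the protein gel-filtered in 50mM HEPES pH 7, 150mM NaCl and stored at −80°C. Inhibitor was preincubated with domain 10 min at 37°C with Mg2+. GTP started the reaction, stopped by boiling after 10 min. cGMP measured by ELISA; triplicate; SEM.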

bovine lung sGC [2] = target: T2, bovine lung sGC (Bos taurus, UniProt P16068+P19687); experiment: BAY 41-2272 stimulated sGC activity assay; type: biochemical; details: 100μM inhibitor, range of BAY 41-2272, presence and absence of 1μM SNAP, 500μM GTP
T2 sequence (P19687 1-691): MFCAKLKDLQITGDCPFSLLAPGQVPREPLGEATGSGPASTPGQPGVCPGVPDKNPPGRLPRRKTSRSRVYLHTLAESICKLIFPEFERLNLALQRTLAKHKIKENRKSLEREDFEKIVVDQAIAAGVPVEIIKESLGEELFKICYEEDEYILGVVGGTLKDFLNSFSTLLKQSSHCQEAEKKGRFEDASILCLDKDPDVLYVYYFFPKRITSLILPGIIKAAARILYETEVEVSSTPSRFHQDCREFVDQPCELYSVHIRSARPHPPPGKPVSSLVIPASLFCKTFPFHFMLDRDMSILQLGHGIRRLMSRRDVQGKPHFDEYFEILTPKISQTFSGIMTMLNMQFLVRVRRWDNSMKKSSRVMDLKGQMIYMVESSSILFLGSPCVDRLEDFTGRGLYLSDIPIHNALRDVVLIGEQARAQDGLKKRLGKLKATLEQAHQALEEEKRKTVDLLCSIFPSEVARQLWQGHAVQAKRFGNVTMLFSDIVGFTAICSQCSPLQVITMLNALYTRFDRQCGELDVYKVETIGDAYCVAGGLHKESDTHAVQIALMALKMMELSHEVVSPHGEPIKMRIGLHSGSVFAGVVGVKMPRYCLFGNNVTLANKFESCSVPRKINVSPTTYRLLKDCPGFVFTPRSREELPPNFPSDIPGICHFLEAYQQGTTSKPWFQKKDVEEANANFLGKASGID
T2 sequence (P16068 1-619): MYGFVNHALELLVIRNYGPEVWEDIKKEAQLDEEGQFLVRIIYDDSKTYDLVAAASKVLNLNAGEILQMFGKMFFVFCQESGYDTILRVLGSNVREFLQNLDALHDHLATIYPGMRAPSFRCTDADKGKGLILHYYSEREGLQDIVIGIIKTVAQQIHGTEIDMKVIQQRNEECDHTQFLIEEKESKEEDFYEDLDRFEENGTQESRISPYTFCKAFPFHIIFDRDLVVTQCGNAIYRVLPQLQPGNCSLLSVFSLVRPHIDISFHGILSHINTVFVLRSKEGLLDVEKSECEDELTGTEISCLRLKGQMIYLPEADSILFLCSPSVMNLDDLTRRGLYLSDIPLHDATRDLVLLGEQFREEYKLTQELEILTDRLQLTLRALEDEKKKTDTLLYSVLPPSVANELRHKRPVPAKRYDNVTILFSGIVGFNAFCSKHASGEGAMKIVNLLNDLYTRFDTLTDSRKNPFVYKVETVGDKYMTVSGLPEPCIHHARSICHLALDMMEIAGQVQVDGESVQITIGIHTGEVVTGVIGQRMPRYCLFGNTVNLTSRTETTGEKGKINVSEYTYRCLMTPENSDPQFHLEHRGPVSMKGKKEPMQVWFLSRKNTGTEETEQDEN

bovine lung sGC [3] = target: T2, bovine lung sGC; experiment: NO; type: biochemical
Procedure, shortened: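 Screening and kinetics used bovine lung sGC diluted 17-fold in 50mM Tris pH 7.5, 5mM MgCl2, 2mM BME, 20% sucrose, 0.5mg/ml BSA. 1nM enzyme was preincubated with inhibitor 10 min at 37°C in 50mM Tris pH 7.5, 2mM BME, 5mM MgCl2. DMSO-matched controls (1–2.5%). GTP plus 100μM SNAP started a 10 min, 37°C reaction, stopped by 10 min boiling. cGMP measured by ELISA; 3 independent experiments.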

bovine lung sGC [4] = target: T2, bovine lung sGC; experiment: BAY 58-2667 activated sGC activity assay; type: biochemical; details: 100μM inhibitor, 600μM GTP
Procedure, shortened: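 Bovine lung sGC, diluted 17-fold in 50mM Tris pH 7.5, 5mM MgCl2, 2mM BME, 20% sucrose, 0.5mg/ml BSA, used at 1nM. Preincubated 10 min at 37°C with varying BAY 58-2667 and inhibitor in 5mM MgCl2. 0.5% DMSO served as control. GTP added to start. Stopped by boiling; cGMP measured by ELISA. Triplicate, 3 independent experiments; SEM.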

full length sGC = target: T3, full length sGC (Bos taurus, UniProt P16068+P19687); experiment: Size exclusion chromatography for sGC aggregation; details: 200μM compound, data not shown
T3 sequence (P19687 1-691): T2 sequence (P19687 1-691)
T3 sequence (P16068 1-619): T2 sequence (P16068 1-619)

SHV-1 β-lactamase = SHV-1 β-lactamase (Klebsiella pneumoniae, UniProt P0AD64); experiment: Promiscuous inhibition test with SHV-1 β-lactamase; type: biochemical; details: Fig S1
Sequence of SHV-1 β-lactamase (P0AD64 22-286): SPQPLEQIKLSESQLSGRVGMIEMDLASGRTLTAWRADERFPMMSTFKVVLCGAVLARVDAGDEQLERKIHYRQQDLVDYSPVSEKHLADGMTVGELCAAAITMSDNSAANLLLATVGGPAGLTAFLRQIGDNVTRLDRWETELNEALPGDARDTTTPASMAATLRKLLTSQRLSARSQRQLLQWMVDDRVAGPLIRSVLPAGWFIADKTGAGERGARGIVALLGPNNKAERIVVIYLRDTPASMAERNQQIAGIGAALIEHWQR

## Nc1nc(=O)[nH]nc1Nc1ccc(O)cc1 [Compound 1]
[1]
  aggregate formation (dynamic light scattering): do not form detectably large aggregates
sGC catalytic domain
  inhibition of the purified catalytic domain (in words): did not observe significant inhibition
Bovine lung sGC [2]
  inhibition of BAY 41-2272 stimulated sGC: inhibited
Bovine lung sGC [3]; 1nM sGC, 25μM GTP, 100μM SNAP, 10μM inhibitor
  inhibition of NO stimulated sGC activity, initial screen: substantial inhibition
Bovine lung sGC [3]; global fit of steady state inhibition data, 100μM SNAP
  α-value (mixed inhibition model): 3.6
Bovine lung sGC [3]; judged from α-value of mixed model fit
  inhibition mechanism: mostly non-competitive
Bovine lung sGC [4]
  inhibition of BAY 58-2667 activated sGC: 96%
Full length sGC
  sGC aggregation caused by compound (size exclusion chromatography): did not cause sGC aggregation
SHV-1 β-lactamase
  inhibition of SHV-1 β-lactamase: did not inhibit
